Reference: ChEMBL document CHEMBL1132452, “Synthesis and anticonvulsant activity of novel and potent 2,3-benzodiazepine AMPA/kainate receptor antagonists” (J Med Chem, 1999)

Assays:
[1] = Relative lipophilicity of the compound; assay type: physicochemical; settings: reversed-phase TLC, acetone/water 2:1
How it was run: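 Reversed-phase TLC on plates dried at 105 °C for 1 h. Mobile phase acetone/water 2:1 (v/v). Compound in CHCl3 (3 mg/mL), 1 µL spotted. Five runs, each with a different placement on the plate. Mean Rf converted by Rm = log[(1/Rf) − 1]; higher Rm means higher lipophilicity.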

[2] = organism: Mus musculus; test: The compound was tested for Anticonvulsant activity against audiogenic seizures in DBA/2 mice in tonic phase; assay type: functional
How it was run: (§1)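 Male DBA/2 mice (8–12 g, 22–25 days), groups of 10 per dose, given the compound ip in 30% DMSO/70% saline at doses within 3.3–200 µmol/kg. Sound stimulation 30 min later; latency and incidence of seizure phases scored. ED50 per phase by Litchfield–Wilcoxon, at least 32 animals per value.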

[3] = organism: Mus musculus; test: The compound was tested for Anticonvulsant activity against maximal electroshock (MES) induced seizures in Swiss mice.; assay type: functional
How it was run: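 Swiss mice given the compound ip in 30% DMSO/70% saline, then 45 min later ear-clip electroshock (50 mA, 20 ms pulses, 35 Hz, 400 ms). Protection was abolition of tonic hindlimb extension. Four to five doses, 8–10 mice each; ED50 by Litchfield–Wilcoxon.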

[4] = organism: Mus musculus; test: The compound was tested for Anticonvulsant activity against Pentylenetetrazole (PTZ) induced seizures in Swiss mice; assay type: functional
How it was run: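 Male Swiss mice (20–26 g, 42–48 days) pretreated ip with the compound in 30% DMSO/70% saline, then 45 min later PTZ 85 mg/kg (CD97) sc. Observed for 30 min; protection was absence of clonic spasms lasting at least 5 s. ED50 by Litchfield–Wilcoxon, at least 32 animals.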

[5] = organism: Mus musculus; test: The compound was tested for locomotor deficit (rotarod test) in Swiss mice.
[6] = organism: Mus musculus; test: The compound was tested for Anticonvulsant activity against audiogenic seizures in DBA/2 mice in clonic phase; assay type: functional; how it was run: as §1
[7] = organism: Mus musculus; test: The compound was tested for Anticonvulsant activity against AMPA induced seizures in DBA/2 mice clonic phase.; assay type: functional
[8] = system: Mus musculus; test: The compound was tested for Anticonvulsant activity against audiogenic seizures in DBA/2 mice in clonic phase. 15 min after ip administration.; assay type: functional; settings: 0.25 h
How it was run: (§2)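 Time course in male DBA/2 mice (8–12 g, 22–25 days) after ip dosing in 30% DMSO/70% saline, with auditory stimulation at the stated time after injection. Groups of 10 mice per time point; clonic-phase ED50 (95% confidence limits) by Litchfield–Wilcoxon, at least 32 animals per value.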

[9] = organism: Mus musculus; test: The compound was tested for Anticonvulsant activity against AMPA induced seizures in DBA/2 mice in tonic phase; assay type: functional
[10] = organism: Mus musculus; test: The compound was tested for Anticonvulsant activity against KA induced seizures in DBA/2 mice.; assay type: functional
[11] = organism: Mus musculus; test: The compound was tested for Anticonvulsant activity against audiogenic seizures in DBA/2 mice after pretreatment with Aniracetam in clonic phase; assay type: functional
How it was run: (§3)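 Male DBA/2 mice (8–12 g, 22–25 days) given aniracetam 50 nmol icv 30 min before the ip compound (30% DMSO/saline), i.e. 60 min before auditory stimulation. Clonic or tonic phase incidence scored; ED50 by Litchfield–Wilcoxon, at least 32 animals.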

[12] = organism: Mus musculus; test: The compound was tested for Anticonvulsant activity against audiogenic seizures in DBA/2 mice after pretreatment with Aniracetam in tonic phase.; assay type: functional; how it was run: as §3
[13] = system: Mus musculus; test: The compound was tested for Anticonvulsant activity against audiogenic seizures in DBA/2 mice in clonic phase. 90 min after ip administration.; assay type: functional; settings: 1.5 h; how it was run: as §2
[14] = system: Mus musculus; test: The compound was tested for Anticonvulsant activity against audiogenic seizures in DBA/2 mice in clonic phase. 45 min after ip administration.; assay type: functional; settings: 0.75 h; how it was run: as §2
[15] = system: Mus musculus; test: The compound was tested for Anticonvulsant activity against audiogenic seizures in DBA/2 mice in clonic phase. 120 min after ip administration.; assay type: functional; settings: 2 h; how it was run: as §2
[16] = system: Mus musculus; test: The compound was tested for Anticonvulsant activity against audiogenic seizures in DBA/2 mice in clonic phase. 30 min after ip administration.; assay type: functional; settings: 0.5 h; how it was run: as §2
[17] = system: Mus musculus; test: The compound was tested for Anticonvulsant activity against audiogenic seizures in DBA/2 mice in clonic phase. 60 min after ip administration.; assay type: functional; settings: 1 h; how it was run: as §2

Rm [1] | SMILES | ED50 [2] [µmol/kg] | ED50 [3] [µmol/kg] | ED50 [4] [µmol/kg] | TD50 [5] [µM/kg] | ED50 [6] [µmol/kg] | ED50 [7] [µmol/kg] | ED50 [8] [µmol/kg] | ED50 [9] [µmol/kg] | ED50 [10] [µmol/kg] | ED50 [11] [µmol/kg] | ED50 [12] [µmol/kg] | ED50 [13] [µmol/kg] | ED50 [14] [µmol/kg] | ED50 [15] [µmol/kg] | ED50 [16] [µmol/kg] | ED50 [17] [µmol/kg]
-0.25 | CCCNC(=O)N1N=C(c2ccc(N)cc2)c2cc3c(cc2CC1=O)OCO3 | 49.2 | 76.5 | > 100 | 182 | 69.4 |  |  |  |  |  |  |  |  |  |  | 
-0.552 | Nc1ccc(C2=NNC(=O)Cc3cc4c(cc32)OCO4)cc1 | 10.9 | 32.1 | 71.8 | 99.1 | 15.4 | 37.9 | 7.55 | 28.5 | 19.6 | 62.6 | 39.6 | > 50 | 18.7 | > 50 | 15.4 | 21.3
-0.441 | CNC(=O)N1N=C(c2cccc(N)c2)c2cc3c(cc2CC1=O)OCO3 | 11.2 | 21.4 | 19.6 | 48.9 | 13.6 |  |  |  |  |  |  |  |  |  | 13.6 | 
-0.181 | CCCNC(=O)N1N=C(c2cccc(N)c2)c2cc3c(cc2CC1=O)OCO3 | 63.8 | > 100 | > 100 | >100 | 85.3 |  |  |  |  |  |  |  |  |  |  | 
-0.11 | CCCCNC(=O)N1N=C(c2ccc(N)cc2)c2cc3c(cc2CC1=O)OCO3 | 32.6 | 79.7 | > 100 | 108 | 38.7 |  |  |  |  |  |  |  |  |  |  | 
-0.368 | CCNC(=O)N1N=C(c2ccc(N)cc2)c2cc3c(cc2CC1=O)OCO3 | 23.8 | 52.5 | 68.2 | 134 | 35 |  |  |  |  |  |  |  |  |  |  | 
-0.459 | CNC(=O)N1N=C(c2ccc(N)cc2)c2cc3c(cc2CC1=O)OCO3 | 8.7 | 18.6 | 16.3 | 48.6 | 12.4 | 18.6 | 14.3 | 10.3 | 8.61 | 33.9 | 31 | 19.4 | 12.1 | 40.8 | 12.4 | 13
-0.215 | O=C1Cc2cc3c(cc2C(c2ccccc2)=NN1)OCO3 | 40.6 | 42.6 | 78 | 159 | 43.3 |  |  |  |  |  |  |  |  |  | 43.3 | 
-0.484 | Nc1cccc(C2=NNC(=O)Cc3cc4c(cc32)OCO4)c1 | 12.7 | 19.3 | 40.5 | 101 | 18 | 29.2 | > 50 | 23.8 | 23.2 | 55 | 40.6 | 47.1 | 19.1 | > 50 | 18 | 26.3

The remaining lines, values behind:

SMILES | Rm [1] | ED50 [2] [µmol/kg] | ED50 [3] [µmol/kg] | ED50 [4] [µmol/kg] | TD50 [5] [µM/kg] | ED50 [6] [µmol/kg] | ED50 [7] [µmol/kg] | ED50 [8] [µmol/kg] | ED50 [9] [µmol/kg] | ED50 [10] [µmol/kg] | ED50 [11] [µmol/kg] | ED50 [12] [µmol/kg] | ED50 [13] [µmol/kg] | ED50 [14] [µmol/kg] | ED50 [15] [µmol/kg] | ED50 [16] [µmol/kg] | ED50 [17] [µmol/kg]
Nc1ccc(C2=NN=C(S)Cc3cc4c(cc32)OCO4)cc1 | -0.269 | 5.09 | 9.79 | 25.2 | 39.8 | 11.8 | 15.6 | 5.9 | 11.5 | 15.6 | 31.4 | 16.3 | 45 | 13.4 | > 50 | 11.8 | 19.6
CCNC(=O)N1N=C(c2cccc(N)c2)c2cc3c(cc2CC1=O)OCO3 | -0.323 | 32.1 | 60.2 | 90.7 | 126 | 44.9 |  |  |  |  |  |  |  |  |  |  | 
SC1=NN=C(c2ccccc2)c2cc3c(cc2C1)OCO3 | -0.185 | 18.8 | 37.8 | 80.3 | 97.1 | 23.8 |  |  |  |  |  |  |  |  |  | 23.8 | 
Nc1cccc(C2=NN=C(S)Cc3cc4c(cc32)OCO4)c1 | -0.213 | 8.88 | 30.9 | 40.2 | 53.7 | 16.7 | 32.8 | 32.6 | 26.2 | 18.6 | 65.2 | 85.9 | 45.2 | 15.2 | > 50 | 16.7 | 22.4
CCCCNC(=O)N1N=C(c2cccc(N)c2)c2cc3c(cc2CC1=O)OCO3 | -0.075 | 12.7 | 26.6 | 36.4 | 56.2 | 18.1 |  |  |  |  |  |  |  |  |  |  | 
CC1=NN=C(c2ccc(N)cc2)c2cc3c(cc2C1)OCO3 [GYKI-52466] | -0.404 |  |  |  | 76.1 |  |  | 10.8 |  | 27.8 |  |  | > 50 | 37.2 | > 50 |  | 
